In article PMC7953430 (Chemical Science, 2020):
Where “and” joins values, the source holds several entries; their conditions need not be identical. Equal entries are not always repeated. Where two headings read alike, the source gives them in different places. Each block holds one molecule with its values, some of them ahead of it.

Columns and labels:
[1] = Singlet oxygen sensitization quantum yield; format: physicochemical; conditions: PF6 salts; for 1O2 quantum yield ΦΔ: MeCN; for ΦΔ singlet oxygen quantum yield: air-saturated MeCN, excitation wavelength in brackets
How it was run: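 ΦΔ was measured from ¹O₂ emission near 1276 nm, relative to [Ru(bpy)₃](PF₆)₂ (ΦΔ = 0.56 in aerated MeCN). Samples were 5–20 μM PF₆⁻ salts in air-bubbled, CaH₂-distilled MeCN. Excitation was at the longest wavelength maximising 1268 nm emission. Absorbance and refractive index corrections were applied, in triplicate.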

[2] = test system: SK-MEL-28 human skin melanoma cells; test: Resazurin; format: cell-based
[3] = aerated MeCN; cited from earlier work
SK-MEL-28 cells [4] = test: Resazurin; format: cell-based, human
How it was run: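 SK-MEL-28 cells were equilibrated at 1% O₂ for 2–3 h before dosing and kept hypoxic for at least 16 h. During illumination plates were sealed with qPCR films (about 20 °C, ≤1.5 h). Light was cool white (400–700 nm), green (523 nm) or red (633 nm) at 20 mW cm⁻² to 100 J cm⁻². Cells recovered in normoxia before the resazurin read. PI was dark EC50/light EC50.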

SK-MEL-28 cells [5] = test: Sulforhodamine B; format: cell-based, human; conditions: SRB, hypoxia, across light treatments
SK-MEL-28 cells [6] = test: Os-4T interassay repeats, resazurin, normoxia; format: cell-based, human
SK-MEL-28 cells [7] = test: Os-4T interassay repeats, resazurin, hypoxia; format: cell-based, human
How it was run: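 Hypoxic (1% O₂) SK-MEL-28 phototoxicity was read by resazurin across repeats under three light conditions. Repeat 0 was run in 96-well plates; repeats 1–5 were run within a month in 384-well plates. Plate maps, pipette tips and seed stock (repeats 4–5) were varied, and overhead lights were off in repeat 5. Cells were at passages 10–15, with three replicates per repeat.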

[8] = test system: SK-MEL-28 human amelanotic melanoma cells; test: External validation; format: cell-based; conditions: SK-MEL-28, external validation
How it was run: (§1)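 SK-MEL-28 and B16-F10 cells (B16-F10 grown in DMEM) in log phase were seeded and dosed with 1 nM–300 μM test compound diluted in DPBS (<1.2% v/v DMSO). Plates were irradiated 15–22 h after dosing with broadband projector visible light or a red 630 nm LED panel (33–40 mW cm⁻², 100 J cm⁻²). Resazurin was read at 48 h (530/620 nm). PI was dark EC50/light EC50.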

[9] = test system: B16-F10 murine melanotic melanoma cells; test: External validation; format: cell-based
How it was run: as §1

SK-MEL-28 cells [10] = test: NIR 733 nm photocytotoxicity, normoxia; format: cell-based, human; conditions: read-out: EC50 with 733 nm light, 100 J cm^–2, 5 mW cm^–2
How it was run: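 Normoxic SK-MEL-28 monolayers in 384-well plates were illuminated with a 733 nm laser through a frontal diffuser (5 mW cm⁻², 100 J cm⁻²), with sham-treated dark controls. Viability was read by resazurin and EC50 was taken from the dose–response curve.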

SK-MEL-28 cells [11] = test: NIR 753 nm photocytotoxicity on Modulight ML8500; format: cell-based, human; conditions: 10 μM, 300 mW cm^–2, 200*2 (≥400) J cm^–2, resazurin
How it was run: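 SK-MEL-28 wells were illuminated one by one with a 753 nm laser at a constant 300 mW cm⁻² over 0–400 J cm⁻², at 37 °C and 5% CO₂. Viability was read by resazurin relative to dark wells, in triplicate.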

female C57BL/6J mice = test: Maximum tolerated dose in mice; format: in vivo; conditions: ip doses above 100 mg kg^–1 (100, 125, 200); behaviour resolved after 2 h
[12] = Solubility in high ionic strength solvents; format: physicochemical; conditions: DPBS, media
[13] = read-out: visible EC50, normoxia, visible light 100 J cm^–2
[14] = read-out: EC50 ± SEM Dark, normoxia 18.5–21% O2, no light

Molecule: [Os(phen)2(IP-3T)]^2+ [Os-3T]
- 1O2 quantum yield ΦΔ [1]: 51%
- ΦΔ singlet oxygen quantum yield [1]: 0.51 [525]
- PI Green ([2]; normoxia, dark EC50/green 523 nm EC50): 103
- PI Visible (phototherapeutic index) ([2]; normoxia, dark EC50/visible EC50): 369
- EC50 [2, 13]: 153 nM

Molecule: F[P-](F)(F)(F)(F)F.F[P-](F)(F)(F)(F)F.[Ru+2].c1ccc(-c2ccccn2)nc1.c1ccc(-c2ccccn2)nc1.c1ccc(-c2ccccn2)nc1 [[Ru(bpy)3](PF6)2]
- ΦΔ singlet oxygen quantum yield (standard) [3]: 0.56

Molecule: [Os(phen)2(IP-4T)]^2+ [Os-4T]
- 1O2 quantum yield ΦΔ [1]: 95%
- ΦΔ singlet oxygen quantum yield [1]: 0.95 [525]
- EC50 ([2]; read-out: EC50 with green light, normoxia, green 523 nm, 100 J cm^–2): 1 nM
- EC50 ([2]; read-out: EC50 with red light, normoxia, red 633 nm, 100 J cm^–2): 10 nM
- EC50 [2, 14]: 65100 nM
- EC50 [2, 13]: 0.018 nM
- PI Green (SK-MEL-28 cells [4]; hypoxia 1% O2, dark EC50/green EC50): 91 and > 90
- PI Visible (SK-MEL-28 cells [4]; hypoxia 1% O2, dark EC50/visible EC50): > 90
- EC50 (SK-MEL-28 cells [4]; read-out: light EC50 values in hypoxia, hypoxia 1% O2, across visible, green, red light): 651 to 835 nM
- total growth inhibition (TGI), light-treated samples (SK-MEL-28 cells [5]): 140 to 170 nM
- EC50 (SK-MEL-28 cells [6]; read-out: EC50 range over repeats, green, normoxia): 1.16 to 25.4 nM
- EC50 (SK-MEL-28 cells [6]; read-out: EC50 range over repeats, red, normoxia): 10 to 46.2 nM
- EC50 (SK-MEL-28 cells [6]; read-out: EC50 range over repeats, visible, normoxia): 0.0178 to 8.91 nM
- EC50 (SK-MEL-28 cells [6]; read-out: average dark EC50 across repeats, either oxygen condition (normoxia and hypoxia), <7% variation): 62800 nM
- EC50 (SK-MEL-28 cells [6]; read-out: average normoxic EC50, green, normoxia, repeats): 11.7 nM
- EC50 (SK-MEL-28 cells [6]; read-out: average normoxic EC50, red, normoxia, repeats): 30.8 nM
- EC50 (SK-MEL-28 cells [6]; read-out: average normoxic EC50, visible, normoxia, repeats): 1.62 nM
- PI range across repeats and three light conditions (SK-MEL-28 cells [7]; hypoxia 1% O2): 32 to 167
- average hypoxic PI across the three light conditions (SK-MEL-28 cells [7]; hypoxia 1% O2, repeat 3 excluded): 90
- EC50 ([8]; read-out: red EC50): 9.44 nM
- EC50 ([8]; read-out: visible EC50): 2.91 nM
- PI Visible ([9]; B16-F10, dark EC50/visible EC50): > 20 000 and > 10^4
- EC50 ([9]; read-out: visible EC50, B16-F10, external validation): 15 nM
- EC50 (SK-MEL-28 cells [10]): 803 nM
- reduction of relative cell viability compared to dark (SK-MEL-28 cells [11]): 14%
- observed clinical toxicity (female C57BL/6J mice): mild toxicity

- EC50 [2, 14]: 35700 nM
Molecule: [Os(phen)2(IP-2T)]^2+ [Os-2T]
- ΦΔ singlet oxygen quantum yield [1]: 0.49 [472]

Molecule: [Os(phen)2(IP-1T)]^2+ [Os-1T]
- ΦΔ singlet oxygen quantum yield [1]: 0.42 [473]

- EC50 [2, 14]: 158000 nM
- solubility in high ionic strength solvents [12]: > 300 µM
Molecule: [Cl-].[Cl-].[Os+2].c1cnc2c(c1)ccc1cccnc12.c1cnc2c(c1)ccc1cccnc12.c1cnc2c(c1)ccc1cccnc12 [[Os(phen)3]Cl2, reference compound]
- PI regardless of wavelength ([2]; normoxia, visible, green or red): 2–4

Molecule: [Os(phen)2(IP)]^2+ [Os-0T]
- ΦΔ singlet oxygen quantum yield [1]: 0.43 [473]
